# Source: PubChem BioAssay AID488858 (Broad Institute, 2010)
# Results filed as inconclusive are left out. Activity calls are given as the source filed them.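 Rule for the calls: active = compounds raising caspase signal whose fitted AC50 is at most tenfold their top valid tested dose; inconclusive = flat fit at 30 to 70% activation, or poor fit; inactive = the rest.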
# System: not listed separately
# Assay: caspase-3/7 activation in MEF A1-2A-BIM cells, dose response, A1 (BCL2A1) inhibitor project, cell-based, luminescence, dry powder, set 3 (AID 488858)
# Conditions: MEF A1-2A-BIM cells, caspase-3/7 luminescence; at 150 µM (top of the series)
# In short: (§1)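 Material: A1-dependent A1-2A-BIM mouse embryonic fibroblasts; Quantity: 2500 cells per well; Buffer or medium: RPMI medium with 10% FBS; Dosing: pinned compound dose series; Times: 3 h compound at 37 °C, 1 h reagent at RT; Signal: caspase-3/7 DEVD luminescence.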
row,Compound,caspase activation
1,CC(=O)OC(C)(C)/C=C/C(=O)[C@](C)(O)C1[C@H](O)C[C@@]2(C)C3CC=C4C(C[C@H](O)C(=O)C4(C)C)[C@]3(C)C(=O)C[C@]12C (some centres undefined),1.66% (inactive)
2,COc1cc(/C=C(/C#N)c2nc3ccccc3[nH]2)ccc1OCC(=O)Nc1ccccc1C(C)C,0.201% (inactive)

# System: MEF A1-2A-BIM cells, caspase-3/7 luminescence
# Assay: as above
# Conditions: not given
# In short: as §1
row,Compound,AC50 [µM]
1,Nc1nc(F)nc2c1ncn2[C@@H]1O[C@H](CO)[C@@H](O)[C@H]1O,2.87
2,Cc1ccc(CS(=O)(=O)c2ncc(Cl)c(C(=O)Nc3nnc(C(C)C)s3)n2)cc1,12.3
3,Cc1ccc(Sc2c([N+](=O)[O-])c(=O)n(C)c3ccccc23)cc1,21
4,CCSc1nnc(NC(=O)c2nc(S(=O)(=O)Cc3ccc(F)cc3)ncc2Cl)s1,14.4
5,C/C1=C/C(=O)O[C@@H]2C[C@@H](CC[C@H](C)/C=C\CC1)O[C@@](O)(C1CSC(=O)N1)C2 (some centres undefined),0.37
6,COc1cc(CN2CCN(c3cc(C)ccc3C)CC2)ccc1O,10.6
7,COc1ccc(N(C(=O)CCl)C(C(=O)NCCc2ccccc2)c2cccs2)cc1Cl (centres undefined),0.236
8,Cc1cccc(CS(=O)(=O)c2ncc(Cl)c(C(=O)Nc3nnc(C(C)C)s3)n2)c1,12.6
9,C=C1[C@@H](C)[C@H]2[C@H](Cc3ccccc3)NC(=O)[C@]23[C@H](OC(C)=O)/C=C/[C@](C)(O)C(=O)[C@@H](C)C/C=C/[C@H]3[C@@H]1O,1.2
10,CCOC(=O)CSC1=N/C(=C/c2ccc(-n3cncn3)cc2)C(=O)N1C(C)=O,9.77
11,C=C1[C@@H](C)[C@H]2[C@H](Cc3ccccc3)NC(=O)[C@]23OC(=O)/C=C\[C@H](O)CCC[C@@H](C)C/C=C/[C@H]3[C@@H]1O,2.72
12,O=C(CCl)N=c1sccn1Cc1ccccc1Cl,1.06
13,O=C(Oc1cccc(/C=N/Nc2nc(Nc3ccccc3)nc(N3CCOCC3)n2)c1)c1ccco1,4.23
14,Cc1c(C=O)c(C=O)c(C)n1Cc1ccccc1,6.27
15,Cn1c(=NC(=O)CCl)sc2ccccc21,4
16,Cc1cccc(NC(=O)/C(C#N)=C/c2cn(CC(=O)NCc3ccco3)c3ccccc23)c1,5.6
17,CCc1nnc(NC(=O)c2nc(S(=O)(=O)Cc3ccccc3)ncc2Cl)s1,15.6
18,CC(=O)N[C@H]1[C@H](O[C@H]2CC[C@@]3(C)C(CC[C@]4(C)C3CC=C3[C@@H]5CC(C)(C)CC[C@]5(C(=O)OC5OCC(O)C(O)C5O)C(O)C[C@]34C)C2(C)C)O[C@H](COC2OCC(O)C(OC3OCC(O)C(O)C3O)C2O)[C@@H](O[C@@H]2O[C@@H](C)[C@H](O)[C@@H](O)[C@H]2O[C@@H]2O[C@@H](C)[C@H](O)[C@@H](O)[C@H]2O)[C@@H]1O (some centres undefined),9.71
19,Cc1cc(C(=O)CCl)c(C)n1CCc1ccc(Cl)cc1,6.06
20,Cc1c(CCOC(=O)c2ccc(N3CCOCC3)c([N+](=O)[O-])c2)sc[n+]1CC#N,10.7
21,CCc1cc2c(=O)c(-c3cnn(-c4ccccc4)c3)c(C)oc2cc1OCC(=O)Nc1cccc(C)c1,5.41
22,CC(C)(C)n1nc(-c2ccc(Cl)cc2)c2c(N)ncnc21,6.5
